Measurements from ChEMBL document CHEMBL1155937, “Substituted 3-((Z)-2-(4-nitrophenyl)-2-(1H-tetrazol-5-yl) vinyl)-4H-chromen-4-ones as novel anti-MRSA agents: synthesis, SAR, and in-vitro assessment” (Bioorg Med Chem Lett, 2008).
≈ marks a conversion by molar mass, not a printed value. Values belong to the compound of their own block, whether it stands above or below them.

Tests used:
Staphylococcus aureus [1] = assay: Antibacterial activity against methicillin-sensitive Staphylococcus aureus ATCC 13709 Smith after 24 hrs by twofold serial dilution method; assay type: functional
Summary of the method: (§1)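 CLSI agar-dilution MIC on Mueller Hinton agar with serial twofold drug dilutions. About 10⁴ CFU applied per spot by multipoint inoculator. Incubated at 35 °C and growth scored at 24 h. DMSO served as solvent control. S. aureus ATCC 29213 was the QC strain. Twofold differences were confirmed by a third repetition, and the more frequent result was reported.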

Streptococcus pneumoniae = assay: Antibacterial activity against Streptococcus pneumoniae ATCC 49619 after 24 hrs by twofold serial dilution method; assay type: functional; settings: ATCC 49619, 24 h
Summary of the method: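 About 10⁴ CFU applied per spot. Incubated at 35 °C in 5% CO₂ and growth scored at 24 h. DMSO served as solvent control. Twofold differences were confirmed by a third repetition.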

Enterococcus faecalis = assay: Antibacterial activity against Enterococcus faecalis ATCC 29212 after 24 hrs by twofold serial dilution method; assay type: functional; settings: ATCC 29212, 24 h; summary of the method: as §1
Staphylococcus aureus [2] = assay: Antibacterial activity against methicillin-resistant Staphylococcus aureus 032 after 24 hrs by twofold serial dilution method; assay type: functional
Summary of the method: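 Agar dilution MIC per CLSI on Mueller Hinton agar with serial twofold drug dilutions. About 10⁴ CFU applied per spot with a multipoint inoculator, incubated at 35 °C, and growth scored at 24 h. DMSO served as solvent control. Twofold discrepancies were confirmed by a third repetition, and the more frequent value was reported.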

Escherichia coli = assay: Antibacterial activity against Escherichia coli ATCC 25922 after 24 hrs by twofold serial dilution method; assay type: functional; settings: ATCC 25922, 24 h; summary of the method: as §1
[3] = pKa of the compound; assay type: physicochemical

Structure (SMILES): O=c1c(/C=C(/c2ccc([N+](=O)[O-])cc2)c2nnn[nH]2)coc2c(Cl)cc(Cl)cc12
- MIC (Staphylococcus aureus [1]): 16 µg/mL (≈ 37.2 µM)
- MIC (Streptococcus pneumoniae): 1 µg/mL (≈ 2.32 µM)
- MIC (Enterococcus faecalis): 8 µg/mL (≈ 18.6 µM)
- MIC (Staphylococcus aureus [2]): 2 µg/mL (≈ 4.65 µM)
- MIC (Escherichia coli): > 32 µg/mL

Structure (SMILES): O=c1c(/C=C(/c2ccc([N+](=O)[O-])cc2)c2nnn[nH]2)coc2ccc(Br)cc12
- MIC (Staphylococcus aureus [1]): > 32 µg/mL
- MIC (Streptococcus pneumoniae): > 32 µg/mL
- MIC (Enterococcus faecalis): > 32 µg/mL
- MIC (Staphylococcus aureus [2]): > 32 µg/mL
- MIC (Escherichia coli): > 32 µg/mL

Structure (SMILES): O=C(O)c1cn(C2CC2)c2cc(N3CCNCC3)c(F)cc2c1=O [CIPROFLOXACIN]
- MIC (Staphylococcus aureus [1]): 0.12 µg/mL (≈ 0.362 µM)
- MIC (Streptococcus pneumoniae): 2 µg/mL (≈ 6.04 µM)
- MIC (Enterococcus faecalis): 0.5 µg/mL (≈ 1.51 µM)
- MIC (Staphylococcus aureus [2]): > 32 µg/mL
- MIC (Escherichia coli): > 32 µg/mL

- pKa [3]: 5.85
Structure (SMILES): O=c1c(-c2nnn[nH]2)coc2ccccc12

Structure (SMILES): O=c1c(/C=C(/c2ccc([N+](=O)[O-])cc2)c2nnn[nH]2)coc2ccc(F)cc12
- MIC (Staphylococcus aureus [1]): 8 µg/mL (≈ 21.1 µM)
- MIC (Streptococcus pneumoniae): 0.5 µg/mL (≈ 1.32 µM)
- MIC (Enterococcus faecalis): 4 µg/mL (≈ 10.5 µM)
- MIC (Staphylococcus aureus [2]): 0.5 µg/mL (≈ 1.32 µM)
- MIC (Escherichia coli): > 32 µg/mL

Structure (SMILES): O=c1c(/C=C(/c2ccc([N+](=O)[O-])cc2)c2nnn[nH]2)coc2ccc(Cl)cc12
- MIC (Staphylococcus aureus [1]): > 32 µg/mL
- MIC (Streptococcus pneumoniae): > 32 µg/mL
- MIC (Enterococcus faecalis): > 32 µg/mL
- MIC (Staphylococcus aureus [2]): > 32 µg/mL
- MIC (Escherichia coli): > 32 µg/mL

Structure (SMILES): Cc1ccc2occ(/C=C(/c3ccc([N+](=O)[O-])cc3)c3nnn[nH]3)c(=O)c2c1
- MIC (Staphylococcus aureus [1]): 8 µg/mL (≈ 21.3 µM)
- MIC (Streptococcus pneumoniae): > 32 µg/mL
- MIC (Enterococcus faecalis): > 32 µg/mL
- MIC (Staphylococcus aureus [2]): > 32 µg/mL
- MIC (Escherichia coli): > 32 µg/mL

Structure (SMILES): CC[C@H]1OC(=O)[C@H](C)[C@@H](O[C@H]2C[C@@](C)(OC)[C@@H](O)[C@H](C)O2)[C@H](C)[C@@H](O[C@@H]2O[C@H](C)C[C@H](N(C)C)[C@H]2O)[C@](C)(O)C[C@@H](C)C(=O)[C@H](C)[C@@H](O)[C@]1(C)O [ERYTHROMYCIN]
- MIC (Staphylococcus aureus [1]): 0.5 µg/mL (≈ 0.681 µM)
- MIC (Streptococcus pneumoniae): 0.12 µg/mL (≈ 0.164 µM)
- MIC (Enterococcus faecalis): 2 µg/mL (≈ 2.73 µM)
- MIC (Staphylococcus aureus [2]): > 32 µg/mL
- MIC (Escherichia coli): > 32 µg/mL

Structure (SMILES): Cc1cc2occ(/C=C(/c3ccc([N+](=O)[O-])cc3)c3nnn[nH]3)c(=O)c2cc1Cl
- MIC (Staphylococcus aureus [1]): 16 µg/mL (≈ 39 µM)
- MIC (Streptococcus pneumoniae): 16 µg/mL (≈ 39 µM)
- MIC (Enterococcus faecalis): 16 µg/mL (≈ 39 µM)
- MIC (Staphylococcus aureus [2]): 4 µg/mL (≈ 9.76 µM)
- MIC (Escherichia coli): > 32 µg/mL

Structure (SMILES): Cc1cc(C)c2occ(/C=C(/c3ccc([N+](=O)[O-])cc3)c3nnn[nH]3)c(=O)c2c1
- MIC (Staphylococcus aureus [1]): 8 µg/mL (≈ 20.5 µM)
- MIC (Streptococcus pneumoniae): 16 µg/mL (≈ 41.1 µM)
- MIC (Enterococcus faecalis): 16 µg/mL (≈ 41.1 µM)
- MIC (Staphylococcus aureus [2]): 2 µg/mL (≈ 5.14 µM)
- MIC (Escherichia coli): > 32 µg/mL

Structure (SMILES): CC1(C)S[C@@H]2[C@H](NC(=O)[C@H](N)c3ccccc3)C(=O)N2[C@H]1C(=O)O [AMPICILLIN]
- MIC (Staphylococcus aureus [1]): 0.25 µg/mL (≈ 0.715 µM)
- MIC (Streptococcus pneumoniae): 0.06 µg/mL (≈ 0.172 µM)
- MIC (Enterococcus faecalis): 0.5 µg/mL (≈ 1.43 µM)
- MIC (Staphylococcus aureus [2]): > 32 µg/mL
- MIC (Escherichia coli): > 32 µg/mL
